This data set in a line: Toxicity liver stage against HepG2, at 10uM. In kind it is cell-based. The arrangement: test concentration 10 uM, cell line HepG2-A16-CD81EGFP. The note with it: human, HepG2-A16-CD81EGFP cells; read-out: INHIBITION
A digest of the protocol: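 Uninfected HepG2-A16-CD81EGFP cells, 3 × 10^3 per well, 1536-well, plated on prespotted compound at 10 μM final, parasite-free screening media added to match infected plates; puromycin 10 μM positive, DMSO 0.5% negative; run in parallel with 48 h PbLuc assay at 37 °C, 5% CO2; viability by CellTiter-Glo luminescence, normalized to controls.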
Consider `Cn1c(=O)oc2cc(S(=O)(=O)N3CCC(c4ccccc4)C3)c(Cl)cc21` (stereo unspecified), for which the cytotoxicity at 10 µM came out at 12.4%. With `CCOC(=O)CN1C(=O)CN(S(C)(=O)=O)CCC(OC)c2ccccc21` (stereo unspecified), the cytotoxicity at 10 µM amounted to 1.5%. As for `COc1ccc2c(ccn2CC(=O)NC[C@@H]2CCCN3CCCC[C@H]23)c1`, the cytotoxicity at 10 µM is -4.56%. The figure for `COc1ccccc1OCC(=O)N1CCC[C@]2(C[C@@H](OC)CO2)C1` is 1.04%; for `Cc1cccc(-c2nccnc2C2CCN(C)CC2)c1C` it is 2.14%; for `Cc1nc(-c2ccc(F)cc2)cc(C2CCNCC2)n1` it is 8.1%.

In the case of `CCCN1C[C@H](NC(=O)c2ccccc2F)[C@@H](c2ccc(OC)cc2)C1`, the cytotoxicity at 10 µM is -41.8%.

For the compound `N[C@@H]1CCC[C@@H](Oc2ccc(F)cc2Oc2ccccc2)[C@@H]1O`, the cytotoxicity at 10 µM is -7.39%. The figure for `OC1(Cn2ccc3ncccc32)CCN(Cc2cc(F)cc(F)c2)CC1` is -5.41%. `Cc1ncsc1-c1nnc(C2CCN(Cc3cccc(F)c3F)CC2)o1`: the cytotoxicity at 10 µM is -15.8%.

For `Cc1ccc(CCN2CCCC23Cc2ccccc2CNC3=O)cc1` (stereo unspecified), the cytotoxicity at 10 µM turned out to be 7.41%. With `CCc1cc2c(N3CCCC(c4cc(C(N)=O)[nH]n4)C3)ncnc2s1` (stereo unspecified) the figure was 3.25%. With `CCC(=O)c1cccc(S(=O)(=O)NC(C)C#N)c1` (stereo unspecified) the figure was 3.73%; with `CCSCCOC(=O)CCCc1ccc2c(c1)CC(=O)N2`, 6.34%; with `Cc1ccc(C(=O)N2CCOCC2C(N)=O)c(F)c1` (stereo unspecified), 3.72%. The figure for `CC(C)N(CC(=O)Nc1cccc(C#N)c1)C1CC1` is -7.16%. For the compound `CS(=O)(=O)Cc1noc(CN(Cc2ccco2)c2ccccc2)n1`, the cytotoxicity at 10 µM was -8.3%. As to `Cc1occc1C(=O)NCC(=O)NCCCOc1ccc(F)cc1`, the cytotoxicity at 10 µM was -45.1%. With `CC(C)n1cc(CN2CCCN(C(=O)C3(C)CCOCC3)CC2)cn1` the figure was -48.2%.

As for `Cc1cccc(S(=O)(=O)NC(=O)CN(C)Cc2ccccc2)c1`, the cytotoxicity at 10 µM is -14.3%. With `O=C(NCCNC1CCN(c2nccs2)CC1)c1cccs1` the figure was 5.73%; with `Cc1cc(CNCC2(O)CCOCC2)ccc1Br`, -0.378%. The figure for `O=C(Cc1cccs1)NCC1(O)CCSC1` (stereo unspecified) is -9.66%.

On to `CC1CCN(CC2CCCN(C(=O)Nc3ccccn3)C2)CC1` (stereo unspecified), for which the cytotoxicity at 10 µM was -9.85%.

With `Cc1ccc(NCCNC(=O)C2Cc3cc(C)c(C)cc3O2)nn1` (stereo unspecified), the cytotoxicity at 10 µM came to 3.34%. With `CC(C#N)CSc1ccccc1NCC(=O)NC1CCCCC1` (stereo unspecified) the figure was 9.37%; with `CC(C)COCCC(=O)NCc1cn2cc(Br)ccc2n1`, 4.26%; with `COc1ncccc1C(=O)N1CCCC(n2ccnc2C)C1` (stereo unspecified), -7.41%. The figure for `Cc1c(C(N)=O)sc2nc(C(F)(F)F)ccc12` is -3.33%; for `CC(C)S(=O)(=O)CC(=O)N(Cc1ccsc1)c1ccccc1` it is -5.24%; for `CN1CCN(CCCN(C)S(=O)(=O)CC2CCCCC2)CC1` it is -10.1%.

`CC(CCNC(=O)NCCc1ccc(S(N)(=O)=O)cc1)c1ccccc1` (stereo unspecified): the cytotoxicity at 10 µM was -17.4%. For the compound `N#Cc1cccc(OCC(=O)N(Cc2ccsc2)C2CC2)c1`, the cytotoxicity at 10 µM was -50.2%. The figure for `O=C(NC1CCN(c2ncccn2)CC1)c1cc2c(cc1O)CCCC2` is 8%; for `COc1cc(CN(C)Cc2cccnc2)c(SC)cc1OC` it is 2.3%.

With `CCC(C(=O)Nc1ccc2cn(CC)nc2c1)N1CCCC1=O` (stereo unspecified), the cytotoxicity at 10 µM was -46.7%. The figure for `CO[C@H]1CN(C(=O)OC(C)(C)C)CC1NCc1cccn1C` (stereo partly specified) is -44%. For `CN1CC(C(=O)NCc2cccnc2OCc2ccccc2)CC1=O` (stereo unspecified), the cytotoxicity at 10 µM came out at 4.44%. Regarding `CC(=O)N1CCCN(C2CCCCc3ccccc32)CC1` (stereo unspecified), the cytotoxicity at 10 µM was -48.6%. With `Cc1cc(NC(=O)C(C)N2CCN(c3ccc(C#N)cc3F)CC2)no1` (stereo unspecified) the figure was 6.16%. The figure for `CCOc1ccc(CN(CCC#N)CCN2CCOCC2)cc1OC` is -9.98%; for `O=C(CCc1ccsc1)NS(=O)(=O)Cc1ccon1` it is -12.6%; for `COc1cccc(CSCC(=O)NCc2cccnc2)c1` it is -46.3%. Turning to `CN(CC(=O)N(C)C1CCCCC1)Cc1nc2c(cnn2C)c(=O)[nH]1`, the cytotoxicity at 10 µM was found to be 9.12%. With `Fc1cc(CNCc2ccc3c(c2)CCO3)ccc1N1CCOCC1` the figure was -7.24%; with `Cc1ccc(CNCC2Cn3nncc3CO2)s1` (stereo unspecified), -99.4%. The figure for `Cc1ccoc1C(=O)N1C[C@@H](OCC2CC2)[C@H]2OCCC[C@H]21` is 5.86%. The figure for `NC(=O)N1CCC2(CC1)CN(c1ccsc1)C(=O)CO2` is 10.7%; for `O=C1[C@@H]2CCN(Cc3ccncc3)C[C@@H]2OCCN1c1ccccc1` it is -1.06%; for `C[C@H](O)CNc1cc(-c2ccncc2)ncn1` it is -11.1%.

Consider `CNC(=O)c1cn2cc(-c3cccc(Cl)c3)n(CC3CC3)c(=O)c2n1`, for which the cytotoxicity at 10 µM is -37.4%. With `CCN1CC(C(=O)N2CCc3cc(C(N)=O)n(C)c3C2)CCC1=O` (stereo unspecified) the figure was -44.6%.

On to `CC(C)c1nnc2n1CCN(Cc1ccc3c(c1)OCO3)CC2`, for which the cytotoxicity at 10 µM was 1.67%. Regarding `O=C(C1CCOCC1)N1CCOC(CC2CCCCC2)C1` (stereo unspecified), the cytotoxicity at 10 µM is -5.56%. With `Cc1cc(C)c2c(c1)C(CC(=O)O)C(=O)N2` (stereo unspecified) the figure was 7.16%; with `c1ccc(-c2ncn(CCCN3CCOCC3)c2-c2ccncc2)cc1`, -7.64%; with `CCNC(=O)[C@@H]1C[C@@H](NC(=O)c2cc(C)on2)CN1Cc1ccccn1`, -6.78%. With `Cc1[nH]c2ccc(CNc3cc(C(=O)NC(C)C)ccn3)cc2c1C` the figure was 16.2%; with `Cc1n[nH]c(CCC(=O)N2CCOC(Cc3ccc(F)cc3)C2)c1C` (stereo unspecified), -40.4%; with `CCOC(=O)N[C@H]1C[C@@H](C(=O)NCCc2cccc(Cl)c2)N(C)C1`, -3.79%. With `Cc1ccc([C@@H]2CN(S(=O)(=O)Cc3ccccc3)C[C@H]2N(C)C)cc1` the figure was -2.85%; with `CN(C)c1nc(NCCCN2CCc3ccccc32)ncc1F`, 27.3%.

For the compound `CSCc1nc(CNC(=O)c2cnn(C(C)C)c2)cs1`, the cytotoxicity at 10 µM was 1.98%. On to `CC(C)N(C(=O)c1ccccc1-c1nc2c([nH]1)CCNC2)C(C)C`, for which the cytotoxicity at 10 µM was -45%.

With `Cc1nnsc1CN(C)Cc1ccc(C(=O)Nc2sccc2C#N)cc1`, the cytotoxicity at 10 µM was 4.06%. The figure for `O=C1CN(Cc2cn(CC3CCCN(C4CCSCC4)C3)nn2)CCN1` (stereo unspecified) is -49.3%; for `CCc1nc(CNc2cc(C)nc(-c3cccnc3)n2)cs1` it is -63.6%; for `CC(C)n1ccnc1CNC(=O)c1cccc(CCC(C)(C)O)c1` it is -36.4%. For the compound `COc1cc(N2CCCC(c3nccn3Cc3ccncc3)C2)ncn1` (stereo unspecified), the cytotoxicity at 10 µM is -6.82%. With `CC(C)CN1CCc2[nH]cnc2C12CCN(C(=O)c1ccccn1)CC2` the figure was -11.6%.

For the compound `CC(C)[C@H]1CN(C2Cc3ccccc3C2)C[C@@H]1NS(=O)(=O)N(C)C`, the cytotoxicity at 10 µM stood at 1.52%. On to `CCCc1cc(C(=O)N2C[C@H](O)[C@@H](N3CCCC3)C2)ccn1`, for which the cytotoxicity at 10 µM was found to be 5.92%. The figure for `CNC(=O)c1[nH]nc2c1CN(c1cc(C3CCCNC3)nc(C)n1)CC2` (stereo unspecified) is -51.8%; for `Oc1ccc(-c2c(-c3ccccc3)ncn2C2CCNC2)cc1` (stereo unspecified) it is -45.3%; for `COc1cccc(C(=O)N2CCN(C(=O)CCn3ccnc3)CC2)c1` it is 10.3%. For the compound `CCc1nc(N)sc1C(=O)N1CCCC(CCc2ccccc2C)C1` (stereo unspecified), the cytotoxicity at 10 µM was 6.46%. The figure for `Fc1ccccc1-c1noc2c1CN(CC1CC1)CC2` is -15.4%; for `CC(C)n1ccnc1CN1CCCN(C(=O)c2cscn2)CC1` it is -1.63%.

For the compound `CN(Cc1nc2ccccc2o1)CC1CCCN1c1cccnn1` (stereo unspecified), the cytotoxicity at 10 µM is -9.45%. On to `Cc1cn2c(n1)CCC(NC(=O)CCC(F)(F)F)C2` (stereo unspecified), for which the cytotoxicity at 10 µM is -9.12%. `Cc1ccc(CNC(c2ccccc2)c2nccn2C)cc1C` (stereo unspecified): the cytotoxicity at 10 µM stood at 0.323%. With `Cn1nccc1CNC(=O)Nc1cc(C(F)(F)F)c[nH]c1=O` the figure was 1.04%; with `CC(C)(C)CC(=O)NCCn1nc(C2CCNC2)c2cccnc21` (stereo unspecified), -0.00173%.

In the case of `O=C1CC[C@H]2[C@H](CCN2C(=O)C2CCOC2)N1Cc1ccncc1` (stereo partly specified), the cytotoxicity at 10 µM was 6.67%. With `Cc1ccc(CN2CCC3(C2)C(=O)N(CC2CC2)c2ccccc23)s1` (stereo unspecified) the figure was 13.4%; with `CCCN1CCC(c2nc3ccc(-c4ccccc4)cn3n2)CC1`, -129%; with `c1ccc(OCC2C[C@@H]3[C@@H](C2)OCCN3Cc2ccoc2)nc1` (stereo partly specified), -0.514%.

Regarding `CN1[C@H](Cn2cncn2)C[C@@H]2CN(Cc3ccsc3)CC[C@@H]21`, the cytotoxicity at 10 µM is -118%.

Take `CN1CCN(C2COC3(CCN(Cc4ccsc4)CC3)C2)CC1` (stereo unspecified): the cytotoxicity at 10 µM is -77.1%.

On to `Cc1ccc(CN2CCn3c(CNC(=O)c4cccn4C)cnc3C2)s1`, for which the cytotoxicity at 10 µM came to 1.82%.

For the compound `Cn1nc(CN2CCCC2)c2c1CN(c1cnccn1)CC2`, the cytotoxicity at 10 µM is -95.3%.

For the compound `COCCN1CCC12CCN(C(=O)c1ccc(C)nc1)C2` (stereo unspecified), the cytotoxicity at 10 µM was -102%. With `Cc1ccc(CN2CC[C@H]3OCC[C@@]3(COCC(=O)N(C)C)C2)s1`, the cytotoxicity at 10 µM was -97.8%. With `O=C(C1CC1)N1CCc2ccccc2C12CCNCC2` the figure was 5.35%.

With `Cc1ccc(CN2CCc3onc(C(=O)NCCN(C)C)c3C2)o1`, the cytotoxicity at 10 µM amounted to 5.9%. Take `Cc1ccccc1C(=O)N1C[C@@H]2C(CN(C)CCc3ccccn3)[C@@H]2C1` (stereo partly specified): the cytotoxicity at 10 µM was -54.9%.
